Inconclusive results are not listed.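 Rule for the calls, unless noted: active = RAM network inhibition above 8.4% in each of two replicates, 3 SD over the compound average; inconclusive = above 8.4% inhibition in only one replicate; inactive = 8.4% inhibition or less in each replicate.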
How the values were obtained:
[1] = OD615 S. cerevisiae growth inhibition, permissive medium, pilot counter-assay, permissive growth control for S. cerevisiae lifespan shortening project (AID 705;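 active = growth inhibition above 25% in both replicates, a cutoff set 3 SD above the mean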); details: OD615, 24 h, at 10 µM, active compounds read high
Summary of the method: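 System: S. cerevisiae with engineered DeaD lifespan system / Measured by: absorbance (optical density) at 615 nm / Read-out: reduction in yeast growth (OD615) / Times: 4 h cell pre-growth, 24 h exposure at 30 °C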

[2] = Restrictive medium S. cerevisiae growth inhibition, OD615, pilot screen of yeast lifespan reduction project, restrictive growth control (AID 706;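 active = growth inhibition above a set limit, 3 SD over mean compound inhibition, in both replicates, cut at about 43% in these data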;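 note: modified DeaD lifespan yeast strain shifted to restrictive glucose medium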); details: OD615, 48 h, at 10 µM, active compounds read high
Summary of the method: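 System: Engineered S. cerevisiae DeaD strain | Buffer or medium: Glucose-based CSMM-D restrictive medium | Schedule: 4 h pre-incubation, 48 h exposure at 30 °C | Technique: Optical density at 615 nm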

[3] = viability gain of MRP-1-high H69AR cells under doxorubicin, pilot screen, MRP-1 activator project, CellTiter-Glo, duplicate (AID 807;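 active = viability increase at or above a cutoff of the median across tested compounds plus 3 SD, cut at about 8.5% in these data, passing the limit was not always enough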;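 note: compound pretreatment 18-22 h then 72 h combined with doxorubicin; 0% = doxorubicin alone and 100% = vehicle without doxorubicin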); details: H69AR viability with doxorubicin, CellTiter-Glo luminescence; at 10 µM; active compounds read high
[4] = growth suppression of beta-catenin knockout HCT116, pilot screen, human colon tumor cells (AID 823;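 active = cell viability at or below a set limit in both duplicate runs, the limit being the all-compound median minus 4 SD, cut at about 23% in these data, passing the limit was not always enough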;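 note: 0% = wells killed by 20 µM Hyamine and 100% = untreated DMSO cell wells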); details: CellTiter-Glo, 60 h, at 10 µM, active compounds read low
[5] = growth suppression of PTEN-deleted HCT116, pilot screen, cell-based, HCT116 clonal line, CellTiter-Glo (AID 824;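 active = viability at or below 27.92% in each of two runs, the all-compound median minus 4 SD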;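 note: 0% = 20 µM Hyamine control and 100% = vehicle cell control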); details: 60 h, at 10 µM, active compounds read low
[6] = inhibitors of the yeast RAM network, pilot screen, dse1pr::URA3 reporter, 5-FOA selection (AID 869;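 active = inhibition over a set limit, the all-compound mean plus 3 SD, in both replicate runs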;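 note: 0% = DMSO wells with no growth and 100% = 10 µM 1-NA-PP1 with full growth; RAM network block rescues cells from 5-FOA so hits raise OD615 growth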); details: S. cerevisiae dse1pr::URA3 5-FOA growth, OD615, 2 d; at 10 µM; active compounds read high; strain carries analog-sensitive mutant Cbk1 kinase
[7] = RAM signaling pathway blockade in yeast – S. cerevisiae, Pdr1DBD-CYC8 efflux-inhibited sensitized strain, primary screen (AID 1298);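 note: 0% = DMSO untreated cells without growth and 100% = 10 µM 1-NA-PP1 full growth; higher means more yeast growth rescued from 5-FOA killing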; details: S. cerevisiae cbk1-as DSE1-URA3 strain, 5-FOA growth OD615, 2 d; at 50 µM; active compounds read high

COc1ccc(-c2nnc(SCC(=O)N3CCN(c4ccccc4)CC3)o2)cc1OC
inactive: growth inhibition [1] -7.28% | growth inhibition [2] 7.65% | viability increase [3] -6.37% | viability [4] 73.7% | viability [5] 90% | inhibition [6] 1.64% | RAM network inhibition [7] 1.67%

Cc1cc2oc(C(=O)Nc3cccnc3)c(C)c2cc1C
inactive: growth inhibition [1] 7.22% | growth inhibition [2] 6.46% | viability increase [3] -1.32% | viability [4] 90.1% | viability [5] 87% | inhibition [6] 0.52% | RAM network inhibition [7] 1.77%

CCN1C(=O)c2cccc3c(NC(=O)c4ccc(S(=O)(=O)N5CCOCC5)cc4)ccc1c23
inactive: growth inhibition [1] 14.5% | growth inhibition [2] 3.86% | viability increase [3] -6.36% | viability [4] 65.6% | viability [5] 65.8% | inhibition [6] 1.11% | RAM network inhibition [7] 2.6%

CCOC(=O)c1ccc(NC(=O)C2CCCN(S(=O)(=O)c3cnc[nH]3)C2)cc1 (configuration not stated)
inactive: growth inhibition [1] 2.33% | growth inhibition [2] 2.53% | viability increase [3] 0.94% | viability [4] 105% | viability [5] 96.7% | inhibition [6] 0.31% | RAM network inhibition [7] 2.17%

COc1ccc(OC)c(CCNC(=O)CN2C(=O)CC(C)(C)S(=O)(=O)c3ccccc32)c1
inactive: growth inhibition [1] -4.35% | growth inhibition [2] -14.1% | viability increase [3] -2.6% | viability [4] 101% | viability [5] 92.3% | inhibition [6] -0.045% | RAM network inhibition [7] 2.76%

CCOC(=O)c1cccc(NC(=O)C2CCCN2S(=O)(=O)c2cccc3cccnc23)c1 (configuration not stated)
inactive: growth inhibition [1] -9.1% | growth inhibition [2] -2.39% | viability increase [3] -3.02% | viability [4] 92% | viability [5] 89.8% | inhibition [6] 1.41% | RAM network inhibition [7] -1.53%

O=C(NCc1ccco1)C1CCN(c2nc3ccccc3n2Cc2ccc(F)cc2)CC1
inactive: growth inhibition [1] -6.36% | growth inhibition [2] -0.175% | viability increase [3] -5.61% | viability [4] 78.1% | viability [5] 73.9% | inhibition [6] 0.41% | RAM network inhibition [7] 7.12%

CCCCCCC1C(C#N)=C(N)OC2=C1C(=O)CCC2 (configuration not stated)
inactive: growth inhibition [1] -12% | growth inhibition [2] -14.4% | viability increase [3] -2.64% | viability [4] 101% | viability [5] 92% | inhibition [6] 3.6% | RAM network inhibition [7] 4.66%

CCOc1ccc(C2c3c(oc4ccccc4c3=O)C(=O)N2CCCN2CCOCC2)cc1OCC (configuration not stated)
inactive: growth inhibition [1] -14% | growth inhibition [2] -31.3% | viability increase [3] -4.89% | viability [4] 102% | viability [5] 88.6% | inhibition [6] 0.48% | RAM network inhibition [7] 1.21%

Cn1cccc1Cc1nnc(SCC(=O)N2CCCCCC2)n1CCc1ccccc1
inactive: growth inhibition [1] 10% | growth inhibition [2] 25.7% | viability increase [3] -1.8% | viability [4] 95.2% | viability [5] 96.1% | inhibition [6] 2.48% | RAM network inhibition [7] 2.94%

CS(=O)(=O)N1CCN(Cc2ccccc2C(F)(F)F)CC1
inactive: growth inhibition [1] -19.1% | growth inhibition [2] -5.12% | viability increase [3] 0.93% | viability [4] 91.1% | viability [5] 94% | inhibition [6] -0.185% | RAM network inhibition [7] 6.47%

CN(CCCNC(=O)Cn1cc2c(n1)CCCC2)C1CCCCC1
inactive: growth inhibition [1] -2.1% | growth inhibition [2] -0.155% | viability increase [3] -3.43% | viability [4] 99.2% | viability [5] 90.2% | inhibition [6] -1.29% | RAM network inhibition [7] 1.23%

O=C(O)c1ccc(-n2nnnc2SCc2ccccc2F)cc1
inactive: growth inhibition [1] -13.7% | growth inhibition [2] 6.63% | viability increase [3] 1.71% | viability [4] 105% | viability [5] 102% | inhibition [6] 2.46% | RAM network inhibition [7] 9.03%

COc1ccc(C2N3CC4(C)CN2CC(C)(C3)C4=O)cc1OC (configuration not stated)
inactive: growth inhibition [1] -1.15% | growth inhibition [2] 2.95% | viability increase [3] -0.5% | viability [4] 102% | viability [5] 103% | inhibition [6] 1.67% | RAM network inhibition [7] 0.11%

Cc1cc(NC(=O)CSc2nnc(Cn3c(=O)sc4ccccc43)n2-c2ccccc2C)no1
inactive: growth inhibition [1] -0.97% | growth inhibition [2] -2.43% | viability increase [3] -1.05% | viability [4] 89% | viability [5] 87% | inhibition [6] 1.27% | RAM network inhibition [7] 7.59%

Cc1nc(CNS(=O)(=O)c2ccc3c(c2)CCCC3)cs1
inactive: growth inhibition [1] -5.81% | growth inhibition [2] -2.64% | viability increase [3] -1.72% | viability [4] 96.7% | viability [5] 73.8% | inhibition [6] 1.51% | RAM network inhibition [7] 0.22%

c1nc(N2CCCCC2)c2[nH]cnc2n1
inactive: growth inhibition [1] -2.33% | growth inhibition [2] -9.23% | viability increase [3] -5.39% | viability [4] 113% | viability [5] 102% | inhibition [6] 1.4% | RAM network inhibition [7] 2.24%

C1CCC(Nc2nnnn2C2CCCCC2)CC1
inactive: growth inhibition [1] -16.8% | growth inhibition [2] -16.1% | viability increase [3] -2.17% | viability [4] 90.4% | viability [5] 92.5% | inhibition [6] 1.41% | RAM network inhibition [7] 3.33%

CCOC(=O)N1CCN(C(=O)CN(c2ccc(Oc3ccccc3)cc2)S(C)(=O)=O)CC1
inactive: growth inhibition [1] -5.22% | growth inhibition [2] -15.6% | viability increase [3] -2% | viability [4] 75.2% | viability [5] 66.2% | inhibition [6] 0.265% | RAM network inhibition [7] 2.44%

O=C(CCC1CCCC1)c1c(O)c2ccccc2oc1=O
inactive: growth inhibition [1] 0.51% | growth inhibition [2] 13.6% | viability increase [3] -2.11% | viability [4] 69.4% | viability [5] 67.7% | inhibition [6] 0.63% | RAM network inhibition [7] -1.56%

CCn1c(SCC(=O)N2CCN(c3ccccc3)CC2)nc2c(c1=O)SC(C)C2 (configuration not stated)
inactive: growth inhibition [1] -13.4% | growth inhibition [2] -10.2% | viability increase [3] -2.66% | viability [4] 88.5% | viability [5] 78.4% | inhibition [6] 1.4% | RAM network inhibition [7] 2.11%

Brc1ccc(-c2nnc(-c3ccco3)o2)cc1
inactive: growth inhibition [1] -19.6% | growth inhibition [2] -17.3% | viability increase [3] 0.83% | viability [4] 95.1% | viability [5] 93.9% | inhibition [6] 0.93% | RAM network inhibition [7] 7.37%

CCOc1cccc2sc(NC(=O)c3ccc(Br)s3)nc12
inactive: growth inhibition [1] -25.6% | growth inhibition [2] -9.82% | viability increase [3] -3.55% | viability [4] 65.4% | viability [5] 58% | inhibition [6] 2.42% | RAM network inhibition [7] 4.63%

COc1ccc(CCNC(=O)CC2Oc3ccc(Cl)cc3NC2=O)cc1OC (configuration not stated)
inactive: growth inhibition [1] -0.31% | growth inhibition [2] -7.26% | viability increase [3] -0.06% | viability [4] 96.2% | viability [5] 97.6% | inhibition [6] 1.17% | RAM network inhibition [7] 5.03%

COc1ccccc1N1CCN(CCCC(=O)c2ccc(F)cc2)CC1
inactive: growth inhibition [1] -11.5% | growth inhibition [2] 1.04% | viability increase [3] -0.78% | viability [4] 80.6% | viability [5] 88.9% | inhibition [6] 2.29% | RAM network inhibition [7] -0.89%

N#Cc1ccccc1Cn1c(=O)n(-c2ccc(CC(=O)NCc3ccco3)cc2)c(=O)c2sccc21
inactive: growth inhibition [1] -3.44% | growth inhibition [2] 3.28% | viability increase [3] -1.7% | viability [4] 97.8% | viability [5] 99.6% | inhibition [6] 2.13% | RAM network inhibition [7] 4.46%

COc1ccc(N2Cc3cccc(C(=O)NC(C)CCc4ccco4)c3C2=O)cc1 (configuration not stated)
inactive: growth inhibition [1] -3.44% | growth inhibition [2] -3.73% | viability increase [3] 3.67% | viability [4] 95.3% | viability [5] 95.3% | inhibition [6] 1.92% | RAM network inhibition [7] 7.29%

Cn1ccnc1SCC(=O)c1cc2ccccc2o1
inactive: growth inhibition [1] -6.64% | growth inhibition [2] -0.315% | viability increase [3] -2.52% | viability [4] 95.7% | viability [5] 99.4% | inhibition [6] 0.57% | RAM network inhibition [7] 1.04%

O=C1CCCN1CC(CN1CCOCC1)Sc1nnnn1-c1ccccc1 (configuration not stated)
inactive: growth inhibition [1] -0.73% | growth inhibition [2] 7.22% | viability increase [3] -3.37% | viability [4] 100% | viability [5] 105% | inhibition [6] 1.56% | RAM network inhibition [7] 5.8%

Cc1cc(-c2ccco2)n(CC(=O)NCc2ccco2)n1
inactive: growth inhibition [1] -3.72% | growth inhibition [2] -9.28% | viability increase [3] -2.82% | viability [4] 100% | viability [5] 100% | inhibition [6] 0.355% | RAM network inhibition [7] 2.47%

COc1ccc(C)cc1NC(=O)CN1C(=O)c2ccccc2S1(=O)=O
inactive: growth inhibition [1] 6.31% | growth inhibition [2] 10.8% | viability increase [3] -2.12% | viability [4] 102% | viability [5] 94.4% | inhibition [6] 3.04% | RAM network inhibition [7] 4.58%

O=c1c(N2CCOCC2)nsnc1N1CCOCC1
inactive: growth inhibition [1] 8.28% | growth inhibition [2] -6.26% | viability increase [3] -1.68% | viability [4] 106% | viability [5] 95.8% | inhibition [6] 0.59% | RAM network inhibition [7] -2%

COc1ccc(C(=O)Nc2nncs2)cc1S(=O)(=O)N1CC(c2ccccc2)CC1=O (configuration not stated)
inactive: growth inhibition [1] -12.7% | growth inhibition [2] 18% | viability increase [3] 0.31% | viability [4] 101% | viability [5] 87% | inhibition [6] 0.92% | RAM network inhibition [7] 3.31%

O=C1c2cccnc2C(=O)N1Cc1ccccc1
inactive: growth inhibition [1] -1.31% | growth inhibition [2] -3.01% | viability increase [3] -0.58% | viability [4] 101% | viability [5] 101% | inhibition [6] 0.015% | RAM network inhibition [7] 0.79%

Cc1cc(C)c(S(=O)(=O)N2CCN(C)CC2)c(C)c1
inactive: growth inhibition [1] -9.57% | growth inhibition [2] -13.9% | viability increase [3] 1.1% | viability [4] 101% | viability [5] 101% | inhibition [6] 0.885% | RAM network inhibition [7] 1.78%

O=C(c1ccccc1)c1cccc(NC(=O)c2ccco2)c1
inactive: growth inhibition [1] -8.52% | growth inhibition [2] -5.33% | viability increase [3] -3.35% | viability [4] 92.5% | viability [5] 96.3% | inhibition [6] -0.895% | RAM network inhibition [7] -0.72%

— PubChem BioAssay
